These results are taken from ChEMBL document CHEMBL1122171, “Hypobetalipoproteinemic agents. 3. Variation of the polycyclic portion of 4-(1-adamantyloxy)aniline” (1982).

What all share (type): functional
For assay [1], the system named is Rattus norvegicus. In words: Hypobetalipoproteinemic activity was determined in diet-induced hypercholesterolemic rats at a dose of 0.18 (mmol/kg)/day (heparin precipitating lipoproteins level was determined). The essentials: (§1)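 Cholesterol-cholic acid fed rats given each compound at 50 (mg/kg)/day in 0.25% aqueous methylcellulose vehicle. Serum total cholesterol, heparin precipitating lipoproteins (HPL) and HPL/cholesterol ratio measured. Values expressed as T/C, the treated-group mean divided by the control mean. Significance vs control set at p < 0.05. Food intake and weight gain monitored. Active compounds retested for confirmation.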

Assay [2] has as its system Rattus norvegicus. In words: Hypobetalipoproteinemic activity was determined in diet-induced hypercholesterolemic rats at a dose of 0.18 (mmol/kg)/day (total cholesterol level was determined). The essentials:
as §1

Assay [3] has as its system Rattus norvegicus. Briefly: Hypobetalipoproteinemic activity was determined in diet-induced hypercholesterolemic rats at a dose of 0.17 (mmol/kg)/day (heparin precipitating lipoproteins level was determined). The essentials:
as §1

The subject of assay [4] is Rattus norvegicus. In words: Hypobetalipoproteinemic activity was determined in diet-induced hypercholesterolemic rats at a dose of 0.17 (mmol/kg)/day (total cholesterol level was determined). The essentials: as §1
Assay [5] is described as follows: Ratio of heparin precipitating lipoproteins level to cholesterol level was determined. The essentials: as §1
The subject of assay [6] is Rattus norvegicus. In words: Hypobetalipoproteinemic activity was determined in diet-induced hypercholesterolemic rats at a dose of 0.22 (mmol/kg)/day (heparin precipitating lipoproteins level was determined). The essentials: as §1
Assay [7] has as its system Rattus norvegicus. Briefly: Hypobetalipoproteinemic activity was determined in diet-induced hypercholesterolemic rats at a dose of 0.22 (mmol/kg)/day (total cholesterol level was determined). The essentials: as §1
The subject of assay [8] is Rattus norvegicus. In words: Hypobetalipoproteinemic activity was determined in diet-induced hypercholesterolemic rats at a dose of 0.19 (mmol/kg)/day (total cholesterol level was determined). The essentials: as §1
In assay [9] the test system is Rattus norvegicus. Briefly: Hypobetalipoproteinemic activity was determined in diet-induced hypercholesterolemic rats at a dose of 0.19 (mmol/kg)/day (heparin precipitating lipoproteins level was determined). The essentials: as §1

Consider `Cl.Nc1ccc(OC23CCCCC2CCCC3)cc1` (stereo in doubt; 14), for which the T/C with Rattus norvegicus [1] turned out to be 0.89; with Rattus norvegicus [2], 0.92.
With `Nc1ccc(OC23CC4C5CC6CC4C(C2)C(C6)C5C3)cc1`, the T/C is listed as 0.19 with Rattus norvegicus [3] and 0.31 in the assay with Rattus norvegicus [4]. Also, in assay [5], the Ratio is 0.62.
Turning to `CCCCCCCC(C)(C)Oc1ccc(N)cc1.Cl`, the T/C in the assay with Rattus norvegicus [3] is reported as 0.84; with Rattus norvegicus [4], 0.98. The Ratio in [5] amounted to 0.86.
In the case of `Nc1ccc(OC23CC4CC5C6CC(CC52)CC3C6C4)cc1`, the T/C in the assay with Rattus norvegicus [3] is recorded as 0.35; in the assay with Rattus norvegicus [4], 0.53. Further, the Ratio in assay [5] was determined as 0.66.
As for `CCCC(C)(C)Oc1ccc(N)cc1.Cl`, the T/C in the assay with Rattus norvegicus [6] was determined as 0.78; in the assay on Rattus norvegicus [7] it was 0.84. Further, the Ratio in assay [5] turned out to be 0.92.
`CCCCCC(C)(C)Oc1ccc(N)cc1.Cl`: the T/C in the assay with Rattus norvegicus [8] is reported as 1.02; with Rattus norvegicus [9], 0.96. Also, the Ratio in assay [5] stood at 0.94.
For the molecule `Cl.Nc1ccc(OC23CCCCC2CCCC3)cc1` (stereo in doubt; 17), the figures for the T/C in the assay with Rattus norvegicus [1] and with Rattus norvegicus [2] were 1.24 and 1.38, respectively.
With `Nc1ccc(OC23CCCCC2CCCC3)cc1` (stereo in doubt; 17), the Ratio in assay [5] worked out at 0.9.
Same read-out and setting: the result for `Nc1ccc(OC23CCCCC2CCCC3)cc1` (stereo in doubt; 14) reads 0.97.
